Experimental data as given in ChEMBL document CHEMBL1157459 (J Med Chem, 2008).
One block for each compound: values may come before it. Activity calls are given as the source filed them. No cut-off for these calls is given here.

Legend:
[1] = target: T1, Gamma-aminobutyric acid type B receptor subunit 1 (Homo sapiens, UniProt Q9UBS5); assay: Activity at human GABAb 1A/2 receptor expressed in Xenopus oocytes assessed as whole cell current production at 600 uM by two electrode voltage clamp method; type: cell-based; conditions: Oocyte
T1 sequence (Q9UBS5 whole entry): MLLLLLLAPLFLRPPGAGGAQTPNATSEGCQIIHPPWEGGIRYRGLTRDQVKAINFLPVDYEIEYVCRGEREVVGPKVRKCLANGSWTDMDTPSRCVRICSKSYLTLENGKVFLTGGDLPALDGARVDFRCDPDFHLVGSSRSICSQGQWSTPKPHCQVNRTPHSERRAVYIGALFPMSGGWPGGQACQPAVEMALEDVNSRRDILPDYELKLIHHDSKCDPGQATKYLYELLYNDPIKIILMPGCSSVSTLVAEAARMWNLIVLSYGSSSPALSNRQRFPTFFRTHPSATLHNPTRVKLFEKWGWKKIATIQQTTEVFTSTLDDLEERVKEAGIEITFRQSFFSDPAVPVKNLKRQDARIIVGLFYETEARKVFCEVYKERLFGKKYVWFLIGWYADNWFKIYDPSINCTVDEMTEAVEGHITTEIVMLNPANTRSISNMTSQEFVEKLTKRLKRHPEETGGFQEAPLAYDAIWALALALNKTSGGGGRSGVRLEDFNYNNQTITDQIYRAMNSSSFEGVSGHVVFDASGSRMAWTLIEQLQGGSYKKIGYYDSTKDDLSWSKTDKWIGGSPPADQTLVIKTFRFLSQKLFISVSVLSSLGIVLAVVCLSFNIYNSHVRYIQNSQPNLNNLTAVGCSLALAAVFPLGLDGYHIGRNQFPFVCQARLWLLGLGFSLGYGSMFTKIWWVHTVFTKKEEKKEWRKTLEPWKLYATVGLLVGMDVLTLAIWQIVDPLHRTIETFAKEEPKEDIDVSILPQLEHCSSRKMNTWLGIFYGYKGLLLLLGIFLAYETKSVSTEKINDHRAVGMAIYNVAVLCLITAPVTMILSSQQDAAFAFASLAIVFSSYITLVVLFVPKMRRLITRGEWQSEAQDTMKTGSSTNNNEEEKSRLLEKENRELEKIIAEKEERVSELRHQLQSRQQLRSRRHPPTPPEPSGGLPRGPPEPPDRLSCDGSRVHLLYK

[2] = target: T2, Gamma-aminobutyric acid receptor subunit rho-1 (Homo sapiens, UniProt P24046); assay: Antagonist activity at human GABAc Rho1 receptor expressed in Xenopus oocytes assessed as whole cell current production by two electrode voltage clamp method; type: functional, cell-based, Oocyte; conditions: for Kb: Oocyte
T2 sequence (P24046 whole entry): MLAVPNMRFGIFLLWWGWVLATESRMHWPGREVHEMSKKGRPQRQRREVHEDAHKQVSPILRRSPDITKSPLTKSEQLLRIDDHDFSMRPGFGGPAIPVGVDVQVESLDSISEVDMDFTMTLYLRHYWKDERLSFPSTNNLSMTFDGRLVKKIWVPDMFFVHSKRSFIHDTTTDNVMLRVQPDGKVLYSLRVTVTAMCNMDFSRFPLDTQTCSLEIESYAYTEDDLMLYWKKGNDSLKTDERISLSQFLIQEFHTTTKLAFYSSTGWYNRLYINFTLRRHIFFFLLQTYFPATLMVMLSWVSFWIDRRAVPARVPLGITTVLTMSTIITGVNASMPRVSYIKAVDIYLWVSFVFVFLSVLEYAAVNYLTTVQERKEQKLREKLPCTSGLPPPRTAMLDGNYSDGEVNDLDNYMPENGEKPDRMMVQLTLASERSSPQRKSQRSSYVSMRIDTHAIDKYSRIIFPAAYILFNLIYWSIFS

[3] = target: T3, GABA-A receptor; agonist GABA site (Homo sapiens) (UniProt P14867+P47870+P28472+P48169+P34903+P18505+P47869+P31644+Q16445); assay: Activity at human alpha-1-beta-2-gamma-2L GABAA receptor expressed in Xenopus oocytes assessed as inhibition of current production at 600 uM by two electrode voltage clamp method relative to GABA; type: cell-based; conditions: Oocyte
[4] = target: T2, Gamma-aminobutyric acid receptor subunit rho-1; assay: Agonist activity at human GABAc Rho1 receptor expressed in Xenopus oocytes assessed as whole cell current production by two electrode voltage clamp method; type: functional, cell-based, Oocyte
[5] = target: T1, Gamma-aminobutyric acid type B receptor subunit 1; assay: Agonist activity at human GABAb 1A/2 receptor expressed in Xenopus oocytes assessed as whole cell current production by two electrode voltage clamp method; type: functional, cell-based, Oocyte
[6] = target: T1, Gamma-aminobutyric acid type B receptor subunit 1; assay: Intrinsic activity at human GABAb 1A/2 receptor expressed in Xenopus oocytes assessed as maximum whole cell current production by two electrode voltage clamp method relative to GABA; type: cell-based; conditions: Oocyte
Summary of the method: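 Human GABA-B(1A/2) receptors expressed from cRNA (50 ng/50 nL) in Xenopus oocytes held 1-5 days at 18 °C. Voltage clamp at -60 mV in high-K+ buffer (45 mM KCl, 45 mM NaCl, 1 mM MgCl2, 1.8 mM CaCl2, 5 mM HEPES). Responses normalised to the maximal response to 600 µM GABA. Imax and EC50 taken from concentration-response fits. Mean ± SEM, n = 3-5 oocytes.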

[7] = target: T2, Gamma-aminobutyric acid receptor subunit rho-1; assay: Antagonist activity at human GABAc Rho1 receptor expressed in Xenopus oocytes assessed as whole cell current production at 600 uM by two electrode voltage clamp method; type: functional, cell-based; conditions: Oocyte
[8] = target: T3, GABA-A receptor; agonist GABA site (Homo sapiens); assay: Agonist activity at human alpha-1-beta-2-gamma-2L GABAA receptor expressed in Xenopus oocytes assessed as inhibition of current production by two electrode voltage clamp method; type: functional, cell-based; conditions: Oocyte

SMILES: CP(=O)(O)[C@H]1C[C@@H](N)C1
Activity [1]: inactive | IC50 [2]: > 100 µM

SMILES: Oc1noc2c1CCNC2
Kb [2]: 32 µM

SMILES: CP(=O)(O)C1CCNCC1
Kb [2]: 6 µM

SMILES: CCCCP(=O)(O)C1=CC[C@H](N)C1
inhibition [3]: 24.2% | Kb [2]: 4.97 µM

SMILES: CCP(=O)(O)C1=CCC(N)C1 (racemic)
inhibition [3]: 5.2% | Kb [2]: 3.53 µM

EC50 [4]: 9 µM
SMILES: NC[C@@H]1C[C@H]1C(=O)O

Kb [2]: 6.6 µM
SMILES: CP(=O)(O)[C@@H]1CC[C@@H](N)C1

SMILES: CCCCP(=O)(O)C1=CC[C@@H](N)C1
Activity [3]: inactive | Kb [2]: 59.3 µM

SMILES: CP(=O)(O)/C=C\CN
Kb [2]: 38.9 µM

SMILES: CP(=O)(O)C1=CCNCC1
EC50 [5]: 500 µM | Kb [2]: 2.1 µM

inhibition [3]: 64.1% | Kb [2]: 48.6 µM
SMILES: NC1CC=C(P(=O)(O)Cc2ccccc2)C1 (racemic)

SMILES: CP(=O)(O)C1=CCC(N)C1 (racemic)
inhibition [3]: 6.2% | EC50 [5]: 51 µM | Imax [6]: 56.4% | Kb [2]: 1.84 µM

SMILES: CP(=O)(O)[C@H]1C[C@H](N)C1
Activity [1]: inactive | IC50 [2]: > 100 µM

SMILES: CC(C)P(=O)(O)C1=CCC(N)C1 (racemic)
inhibition [3]: 8.8% | Kb [2]: 13.1 µM

Activity [1]: inactive | Activity [7]: inactive
SMILES: CP(=O)(O)[C@]1(O)C[C@@H](N)C1

Kb [2]: 20 µM
SMILES: NCCCCC(=O)O

IC50 [2]: > 800 µM
SMILES: NC[C@@H]1C[C@@H]1C(=O)O

Kb [2]: 6.6 µM
SMILES: CP(=O)(O)[C@H]1CC[C@H](N)C1

EC50 [4]: 0.4 µM
SMILES: NC/C=C/C(=O)O [t-4-AMINOCROTONIC ACID (TACA)]

SMILES: O=C(O)Cc1c[nH]cn1
Kb [2]: 1.7 µM

SMILES: CP(=O)(O)C1=CC[C@H](N)C1
inhibition [3]: 4.1% | EC50 [5]: 52.2 µM | Imax [6]: 75.9% | Kb [2]: 0.78 µM

SMILES: CCCCP(=O)(O)C1=CCC(N)C1 (racemic)
inhibition [3]: 23.2% | Kb [2]: 7.24 µM

SMILES: O=[Se](O)C1CCNCC1
Kb [2]: 0.95 µM

ED50 [8]: 1.1 µM | Kb [2]: 6 µM
SMILES: N[C@H]1CC=C(C(=O)O)C1 (stereo in doubt; 6)

EC50 [4]: 40 µM
SMILES: NC[C@H]1C[C@H]1C(=O)O

EC50 [4]: 59 µM
SMILES: NC[C@H]1C[C@@H]1C(=O)O

IC50 [2]: 12.9 µM
SMILES: NCC(=O)CCC(=O)O [AMINOLEVULINIC ACID]

SMILES: NCc1cc(=O)[nH]o1 [MUSCIMOL]
EC50 [4]: 1.4 µM

Activity [1]: inactive | Activity [7]: inactive
SMILES: CP(=O)(O)[C@]1(O)C[C@H](N)C1

Kb [2]: 1.1 µM
SMILES: CP(=O)(O)[C@H]1CC[C@@H](N)C1

Kb [2]: 6.1 µM
SMILES: N[C@H]1CC=C(C(=O)O)C1 (stereo in doubt; (S-6))

Kb [2]: 1.1 µM
SMILES: CP(=O)(O)[C@@H]1CC[C@H](N)C1

SMILES: CP(=O)(O)C1=CC[C@@H](N)C1
Activity [3]: inactive | EC50 [5]: 71.9 µM | Imax [6]: 52.3% | Kb [2]: 18.9 µM
